CHOP inhibitor: CHOP inhibition in unfolded protein response | 3.8% of 220,000 active | CHO-K1 CHOP-promoter luciferase, tunicamycin-induced, 15-18 h | inhibition, % at 10 µM | AID 2732;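 active = compounds that reduced the stress-induced luciferase reporter signal by more than about 70% of percent inhibition, limit read from the data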
Bfl-1 A1 inh: inhibitors of the anti-apoptotic protein A1, read as caspase activation. MEF A1-2A-BIM cells, Caspase-Glo 3/7 luminescence, 3 h; percent of clofoctol response, vehicle zero. caspase activation, % (no concentration beside the values). 0.066% of 330,000 active;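 active = over half of replicate activation scores above 10%, or exactly half above 10 with the replicate mean above 10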
CHOP UPR activ: activators of apoptotic arm of unfolded protein response (CHOP); CHO-CHOP luciferase reporter, UPR activation, luminescence; percent of tunicamycin response over DMSO baseline; activation, % at 10 µM; 0.34% of 330,000 active;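 active = at 10 µM dose, activation of 40% or more, normalized to positive control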
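System: CHO-CHOP luciferase reporter cell line; amount: 500 cells/well; buffer or medium: F12 medium containing 10% fetal bovine serum; incubation: 6 h compound exposure at 37 °C after overnight seeding; measured by: luciferase luminescence after 10 min with Steady-Glo reagent; evaluation: % reporter activation, DMSO baseline versus tunicamycin full activation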
UPR XBP1 act: adaptive UPR (XBP1) activation; CHO-XBP1 luciferase reporter, IRE1-XBP1 UPR activation, luminescence; percent of tunicamycin response, DMSO as zero; activation, % at 20 µM; 0.33% of 330,000 active; AID 463104;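 active = versus positive control, 20 µM dose yields 30% or more activation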
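Material: CHO cell line with stable XBP1 luciferase reporter; buffer or medium: F12 medium containing 10% fetal bovine serum; compound: single point, 20 µM final compound, 1% DMSO; incubation: 6 h treatment, 37 °C; measured by: glow luminescence from Steady-Glo reagent; evaluation: activation, % of tunicamycin; control set: tunicamycin high, DMSO low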
CHOP confirm: confirmation of CHOP induction inhibitors; 45% of 2,100 active; inhibition, % at 10 µM; CHO-CHOP promoter luciferase reporter, tunicamycin-induced, luminescence; shares compounds with CHOP inhibitor;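 active = mean of three repeat readings of reporter signal inhibition above a set limit, cut at about 70% in these data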
A number is an active result. This excerpt belongs to a sample that is enriched for hits.

For COc1ccc(Cc2nc3ccccc3n2CC(=O)N/N=C/c2ccc(C)cc2O)cc1OC the results were CHOP inhibitor 104, Bfl-1 A1 inh inactive, CHOP UPR activ inactive, UPR XBP1 act inactive and CHOP confirm 103.
Screening COCCN(CC(=O)Nc1cccc(C)c1C)C(=O)CN1C(=O)NC2(CCCCC2)C1=O returned Bfl-1 A1 inh inactive, CHOP UPR activ inactive and UPR XBP1 act inactive.
For O=C(/C=C/c1ccncc1)c1ccc(NC(=O)c2ccccc2F)cc1 the results were CHOP inhibitor 106, Bfl-1 A1 inh inactive and CHOP confirm inactive.
`O=C(c1cc(-c2ccccc2O)on1)N1CCc2ccccc2C1` gave CHOP inhibitor 106, Bfl-1 A1 inh inactive, CHOP UPR activ inactive, UPR XBP1 act inactive and CHOP confirm inactive.
CCCN(CCC)C(=O)CSc1nc2ccccc2c(=O)n1C1CCCC1 was read as CHOP inhibitor 97.5, Bfl-1 A1 inh inactive, CHOP UPR activ inactive, UPR XBP1 act inactive and CHOP confirm inactive.
`CNc1ccc(C(=O)OCC(=O)NC(=O)NC2CCCC2)cc1[N+](=O)[O-]` gave Bfl-1 A1 inh inactive, CHOP UPR activ inactive and UPR XBP1 act inactive.
For O=C1NC(=Nc2ccccc2Cl)S/C1=C\c1ccc(C(=O)O)cc1 the results were Bfl-1 A1 inh inactive, CHOP UPR activ inactive and UPR XBP1 act inactive.
`Cc1ccc(NC(=O)Nc2cc(Cl)ccc2C2COC(=O)C2=N)cc1` (stereo not given) gave CHOP inhibitor 101, Bfl-1 A1 inh inactive, CHOP UPR activ inactive, UPR XBP1 act inactive and CHOP confirm inactive.
For Cc1ccc(NC(=O)c2ccc3c(=O)n4c(nc3c2)CCC4)cc1S(=O)(=O)N(C)C the results were CHOP UPR activ inactive and UPR XBP1 act inactive.
For COC(=O)/C(=C\c1ccc(O)cc1)c1nc2ccccc2[nH]1 the results were CHOP inhibitor inactive, Bfl-1 A1 inh inactive, CHOP UPR activ inactive and UPR XBP1 act inactive.
For S=C(Nc1ccccc1)Nc1cc(Cl)ccc1Oc1ccccc1 the results were CHOP inhibitor 102, Bfl-1 A1 inh inactive, CHOP UPR activ inactive, UPR XBP1 act inactive and CHOP confirm inactive.
CC(C)Cc1nnc(NC(=O)c2cc(S(=O)(=O)N(C)C)ccc2N2CCCC2)s1 was read as Bfl-1 A1 inh inactive, CHOP UPR activ inactive and UPR XBP1 act inactive.
Screening Cn1nnnc1SCC(=O)Nc1ncc(C(F)(F)F)cc1Cl returned Bfl-1 A1 inh inactive, CHOP UPR activ inactive and UPR XBP1 act inactive.
For CCOc1ccc(NC2=C(Cl)C(=O)N(Cc3ccccc3)C2=O)cc1 the results were CHOP inhibitor 105.3, Bfl-1 A1 inh inactive, CHOP UPR activ inactive, UPR XBP1 act inactive and CHOP confirm inactive.
Cn1ncc(S(=O)(=O)Cc2ccccc2)c(Cl)c1=O was read as CHOP inhibitor 102, Bfl-1 A1 inh inactive, CHOP UPR activ inactive, UPR XBP1 act inactive and CHOP confirm inactive.
Screening O=S(=O)(NCC(Nc1ccccc1)c1ccccc1)c1ccc(Cl)cc1 (stereo not given) returned CHOP inhibitor 102, Bfl-1 A1 inh inactive, CHOP UPR activ inactive, UPR XBP1 act inactive and CHOP confirm inactive.
For Cc1ccc(-n2ncc(N(C)C)c(Cl)c2=O)cc1 the results were CHOP inhibitor inactive, Bfl-1 A1 inh inactive, CHOP UPR activ inactive and UPR XBP1 act inactive.
Cc1ccc(C2=NN(C(=O)c3cccs3)C(c3ccccc3O)C2)cc1 (stereo not given) was read as CHOP inhibitor 103, Bfl-1 A1 inh inactive, CHOP UPR activ inactive, UPR XBP1 act inactive and CHOP confirm 105.
Screening CCN1CCN(CC#CCOc2ccccc2OC)CC1 returned Bfl-1 A1 inh inactive, CHOP UPR activ inactive and UPR XBP1 act inactive.
Nc1[nH]ncc1S(=O)(=O)c1ccccc1 was read as Bfl-1 A1 inh inactive, CHOP UPR activ inactive and UPR XBP1 act inactive.
`COc1ccccc1C(=O)Oc1ccccc1C(=O)Nc1ccccc1` gave CHOP inhibitor inactive, Bfl-1 A1 inh inactive, CHOP UPR activ inactive and UPR XBP1 act inactive.
Screening Cc1ccc(S(=O)(=O)N2CCOCC2)cc1NC(=O)c1cc2c(s1)CCC2 returned CHOP inhibitor inactive, Bfl-1 A1 inh inactive, CHOP UPR activ inactive and UPR XBP1 act inactive.
Screening O=c1[nH]c2ccc(S(=O)(=O)N3CCC(Cc4ccccc4)CC3)cc2o1 returned CHOP inhibitor 100, Bfl-1 A1 inh inactive, CHOP UPR activ inactive, UPR XBP1 act inactive and CHOP confirm inactive.
Screening Cc1ccc(O)c(-c2cc(-c3ccccc3F)[nH]n2)c1 returned CHOP inhibitor 104.0, Bfl-1 A1 inh inconclusive, CHOP UPR activ inactive, UPR XBP1 act inactive and CHOP confirm inactive.
C/C(=N\Nc1nc2ccccc2[nH]1)c1ccc([N+](=O)[O-])cc1 was read as CHOP inhibitor 102, Bfl-1 A1 inh inactive, CHOP UPR activ inactive, UPR XBP1 act inactive and CHOP confirm inactive.
`COc1ccccc1NC(=O)c1c(Nc2ccccc2C)sc(C(=O)Nc2cccc(Cl)c2)c1N` gave CHOP inhibitor 100.0, Bfl-1 A1 inh inactive, CHOP UPR activ inactive, UPR XBP1 act inactive and CHOP confirm 131.0.
Screening Cc1ccc2oc(-c3cccc(NC(=O)Cc4cccs4)c3)nc2c1 returned CHOP inhibitor 98, Bfl-1 A1 inh inactive, CHOP UPR activ inactive, UPR XBP1 act inactive and CHOP confirm inactive.
For CC1CCN(C(=O)CN2C(=O)C(=O)N(C(C)C)C2=O)c2ccccc2S1 (stereo not given) the results were Bfl-1 A1 inh inactive, CHOP UPR activ inactive and UPR XBP1 act inactive.
`CC(OC(=O)CNC(=O)C1CCCCC1)C(=O)NCc1ccccc1` (stereo not given) gave Bfl-1 A1 inh inactive, CHOP UPR activ inactive and UPR XBP1 act inactive.
`Cc1ccc(-c2nn(C)c(=O)c3ccccc23)cc1CNC(=O)Cn1nc(-c2ccccc2)c2ccccc2c1=O` gave CHOP inhibitor 97 and CHOP confirm 78.
Screening O=C(CSc1nnc(NC(=O)c2ccc(F)cc2F)s1)NC1CCCC1 returned Bfl-1 A1 inh inactive, CHOP UPR activ inactive and UPR XBP1 act inactive.
Screening COc1ccc(-c2cc(C(F)(F)F)nc(S(=O)(=O)CCCC(=O)Nc3cccnc3Cl)n2)cc1OC returned CHOP inhibitor 100.3 and CHOP confirm inactive.
`COc1ccc(C2(O)CC3CCC(C2)N3c2nc(C)cc(C)c2C#N)cc1` (stereo not given) gave CHOP inhibitor 101, Bfl-1 A1 inh inactive, CHOP UPR activ inactive, UPR XBP1 act inactive and CHOP confirm inactive.
`CSCC[C@H](N)C(=O)N1CCC(C(=O)N[C@H](C)C(=O)Nc2ccc(C(C)C)cc2)CC1` gave Bfl-1 A1 inh inactive, CHOP UPR activ inactive and UPR XBP1 act inactive.
`C=C(C)COc1ccc(-c2n[nH]c(C)c2-c2ccc(Br)cc2)c(O)c1` gave Bfl-1 A1 inh inactive, CHOP UPR activ inactive, UPR XBP1 act inactive and CHOP confirm 106.2.
For COc1cc(C)ccc1S(=O)(=O)N1CCN(C23CC4CC(CC(C4)C2)C3)CC1 the results were CHOP inhibitor 105.1, Bfl-1 A1 inh inactive, CHOP UPR activ inactive, UPR XBP1 act inactive and CHOP confirm inactive.
